Assay outcomes (PubChem BioAssay)
FAK inh = FAK kinase inhibitors, primary screen, biochemical. biochemical FAK kinase activity assay. inhibition, %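 (tested at 7 µM)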. 97,000 compounds, 0.84% hits. AID 727, 2007; in the data active = inhibition above about 19%;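 also: 0% = DMSO and 100% = reference compound high control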
ERa SRC1 inh = ERα–SRC-1 coactivator interaction inhibitors, primary screen, biochemical, TR-FRET, ERα LBD, estradiol-bound; 86,000 compounds, 1.7% hits; AID 629, 2007; inhibition, % at 25.6 µM; TR-FRET ER-alpha LBD / SRC-1 peptide; in the data active = inhibition above about 50%;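 also: 0% = receptor plus peptide control and 100% = peptide only without receptor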
ERb coact inh = inhibitors of ERβ-SRC1 coactivator interaction, primary screen, biochemical, TR-FRET, ERβ LBD, SRC-1 peptide. Estrogen receptor beta (Homo sapiens), Q92731. TR-FRET ER-beta LBD / SRC1-Cy5 peptide binding; receptor agonist-loaded with 1 µM estradiol. inhibition, % at 25.6 µM. 86,000 compounds, 1.3% hits;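 active = compounds whose percent inhibition of the receptor-coactivator binding signal exceeds about 50% in the single-dose screen, limit read from the data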;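 also: 0% = receptor plus peptide wells without compound and 100% = peptide-only wells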
Target sequence (Q92731 whole entry, looked up, the tested form may be a part): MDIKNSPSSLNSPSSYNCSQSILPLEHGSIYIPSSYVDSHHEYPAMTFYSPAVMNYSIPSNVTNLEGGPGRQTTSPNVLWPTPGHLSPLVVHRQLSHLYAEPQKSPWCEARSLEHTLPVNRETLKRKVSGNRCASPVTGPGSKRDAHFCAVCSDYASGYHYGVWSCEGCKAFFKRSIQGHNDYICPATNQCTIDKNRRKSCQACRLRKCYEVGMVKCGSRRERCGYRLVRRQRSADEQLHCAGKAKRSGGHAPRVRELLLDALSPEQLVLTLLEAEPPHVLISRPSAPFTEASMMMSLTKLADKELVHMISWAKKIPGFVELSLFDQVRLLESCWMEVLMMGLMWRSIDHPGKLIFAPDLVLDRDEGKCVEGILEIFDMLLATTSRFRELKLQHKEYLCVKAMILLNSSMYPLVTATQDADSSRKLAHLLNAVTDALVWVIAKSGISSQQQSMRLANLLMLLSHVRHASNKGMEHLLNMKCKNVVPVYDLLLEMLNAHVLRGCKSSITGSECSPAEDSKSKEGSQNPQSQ
HIV Rev-RRE inh = HIV-1 Rev-RRE binding inhibitors, primary screen, biochemical, FRET, protein-RNA interaction; P05866; Rev peptide-RRE RNA binding; inhibition, % at 8 µM; 97,000 compounds, 0.79% hits;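 active = inhibition above the screen-wide mean plus 3 SD, cut at about 35% in these data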;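 also: 0% = median DMSO wells and 100% = median Neomycin B control wells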
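Test system – labelled RRE RNA duplex and labelled Rev peptide · Signal – fluorescein-to-Cy5 FRET, 480 nm excitation · Evaluation – % inhibition of FRET ratio versus controls · Benchmarks – DMSO low control, neomycin B high control · Incubation – 5 min RNA-compound premix plus 15 min binding step, 25 °C · Medium – HEPES pH 7.5 salt buffer with EDTA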
ERa SRC1 pot = enhancers of ERα–SRC-1 coactivator binding, primary screen, biochemical, TR-FRET, ERα LBD, low estradiol; Estrogen receptor (Homo sapiens), P03372; TR-FRET ERalpha-LBD/SRC-Cy5 coactivator binding, 2 h; 100 = basal binding, no effect; coactivator binding (% of control), % at 25.6 µM; 86,000 compounds, 1.3% hits; AID 639, 2007; in the data active = activity above about 200%;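 also: binding measured in presence of low estradiol as agonist stimulus; 0% = peptide alone without receptor and 100% = receptor with peptide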
Smad3 FoxH1 inh = Smad3/FoxH1 peptide binding inhibitors, primary screen, biochemical, TR-FRET; Mothers against decapentaplegic homolog 3 (Homo sapiens), P84022; TR-FRET Smad3/Dy647-FoxH1 peptide binding, europium anti-His; inhibition, % at 25 µM; 88,000 compounds, 0.29% hits; AID 630, 2007;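 active = compounds that reduce the energy-transfer binding signal between the protein and its labelled peptide by more than half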;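 also: 0% = Smad3 plus labelled peptide maximal FRET and 100% = peptide-only background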
* marks the source's active call; other numbers are inactive results; x = no result given; [ ] = remark or other dose. An excerpt weighted towards active compounds, which were near 4% of everything screened.

SMILES | FAK inh | ERa SRC1 inh | ERb coact inh | HIV Rev-RRE inh | ERa SRC1 pot | Smad3 FoxH1 inh
COc1ccc(OC)c(NC(=O)C2CCCN2C(=O)C2CCC(C)CC2)c1 (stereo not given) | -1 | 91*[fluorescence artefact?] | 10 | 3 | 97 | 9
O=C(c1cc2sccc2n1Cc1ccccc1)N1CCc2ccccc21 | 2 | 14 | 5 | 9 | 509* | -3
CCC(=O)Nc1cccc(NC(=O)CSc2nnc(C3CC3)n2C)c1 | 0 | -6 | -11 | 7 | 204* | 1
Cc1cc(C)nc(-n2nc(C)cc2NC(=O)c2cccc(S(=O)(=O)N3CCOCC3)c2)n1 | -3 | x | x | -1 | x | x
CC(=O)c1c(C)[nH]c(C(=O)COc2ccc(C#N)cc2)c1C | -2 | 63* | 12 | 4 | 42 | 28
COC(=O)c1cc2n(n1)CCN(Cc1ccc(OC)cc1)C2=O | -1 | x | x | 2 | x | x
O=C(O)C[C@H]1OCC=C2C[N+]3([O-])CC[C@@]45c6ccccc6N[C@@H]4[C@@H]1[C@@H]2C[C@H]53 (stereo not given in full) | x | x | x | x | x | 1
Cc1nccn1-c1ncnc2sc3c(c12)CCCC3 | 10 | 1 | 63* | 9 | 93 | 5
NCCNS(=O)(=O)c1ccc(N)cc1 | x | x | x | x | x | 4
O=CN[C@@H](Cc1cnc[nH]1)C(=O)O | x | x | x | x | x | 0
c1ccc(-c2ccc(-c3ccc(C4=NCCN4)cc3)o2)cc1 | x | x | x | x | x | -3
O=S(=O)(C=C(c1ccccc1)c1ccccc1)c1ccccc1 | -1 | x | x | 9 | x | x
CCSc1nnc(NC(=O)C2Cc3ccccc3CN2C(=O)c2ccco2)s1 (stereo not given) | 13 | 53* | 43 | 11 | 128 | 9
COc1cccc(Cn2nnc(C(=O)Nc3ccc(C)cc3)c2N)c1 | 10 | -2 | -1 | 7 | 246*[fluorescence artefact?] | 3
CCC1=C(C[C@H]2NCCc3ccccc32)C[C@H]2c3cc(OC)c(OC)cc3CCN2C1 | x | x | x | x | x | 5
CC(C)CSC[C@@H]1O[C@H](n2cnc3c(N)nccc32)[C@H](O)[C@H]1O | x | x | x | x | x | 13
Cc1ccc(S(=O)(=O)N2CCC(C(=O)Nc3nnc(-c4ccco4)s3)CC2)cc1 | 4 | 25 | 21 | 16 | 200*[fluorescence artefact?] | 12
CCOC(=O)c1cccnc1SC(CC)C(=O)NCc1ccco1 (stereo not given) | -2 | -1 | -9 | 1 | 123 | 4
Cc1[nH]n(-c2ccccc2)c(=O)c1/C=N/c1ccccn1 | 0 | 7 | 4 | 2 | 96 | 0
O=S(=O)(Nc1nc2ccccc2nc1N1CCN(c2ccccn2)CC1)c1ccc(Cl)cc1 | -9 | x | x | 36* | x | x
CC12CCC(=O)N1C(C(=O)OCC(=O)Nc1sccc1C#N)CS2 (stereo not given) | 3 | 91*[fluorescence artefact?] | 68* | 25 | 37 | 14
CCCc1cc(=O)[nH]c(/N=C(/NC(=O)C(C)N2C(=O)c3ccccc3C2=O)Nc2ccccc2)n1 (stereo not given) | -1 | -27 | -6 | 0 | 98 | 53*
O=C(O)c1cccc(Nc2nc(N3CCOCC3)nc(N3CCOCC3)n2)c1 | 1 | -4 | -6 | 4 | 626*[fluorescence artefact?] | 17
CC1(C)S[C@H]2[C@H](C(=O)O)N=C(Cc3ccccc3)N2[C@H]1C(=O)O | x | x | x | x | x | 10
O=c1c(C(c2nnnn2C2CCCCC2)N2CCCCC2)coc2ccc(Cl)cc12 (stereo not given) | x | 0 | 3 | x | 114 | 5
CCOc1ccc(C2C=C(c3ccccc3)Nc3ncnn32)cc1 (stereo not given) | -1 | -6 | -13 | 40* | 77 | 4
C=CCn1c(SCC(=O)c2c(N)n(C)c(=O)n(C)c2=O)nc2sc(C)c(C)c2c1=O | -2 | x | x | 1 | x | x
COc1ccc2c(c1)Cc1cc(N=[N+]([O-])c3ccc4c(c3)Cc3cc(OC)ccc3-4)ccc1-2 | x | x | x | x | x | 22
CC1(C)C(=O)Nc2ccccc2N1C(=O)COc1ccc(S(=O)(=O)N2CCOCC2)cc1Cl | 16 | 85*[fluorescence artefact?] | 88*[fluorescence artefact?] | 5 | 23 | 0
